# SR-BI DiI-HDL act = activators of SR-BI mediated DiI-HDL uptake, primary screen, ldlA[mSR-BI] CHO cells, DiI fluorescence. 3 h; 100 = double the neutral-control signal. activation, % at 12.5 µM. 320,000 tested, 0.096% active. AID 504775, 2011;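 active means mean replicate activation of at least 60% and every replicate at or above 60%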;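 further: 0% = median plate neutral-control signal and 100% = twice that signal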
#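 Assay system: CHO ldlA[mSR-BI] cells, LDL receptor-null, SR-BI overexpressing; medium: Ham's F12 with 0.5% BSA, HEPES 25 mM, pH 7.4; also added: DiI-HDL 10 µg/mL; timing: 3 h uptake period with compound, 37 °C; signal: DiI fluorescence, bottom read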
# SR-BI HDL uptake = inhibitors of SR-BI mediated HDL lipid uptake, primary screen, ldlA[mSR-BI] cells, fluorescence, single point; Scavenger receptor class B member 1 (Mus musculus), Q61009; ldlA[mSR-BI] CHO cells, DiI-HDL uptake fluorescence, 3 h; inhibition, % at 12.5 µM; 320,000 tested, 0.96% active;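 active means mean replicate inhibition of at least 70% and a set share of replicates each scoring 70 or more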;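 further: 0% = median of neutral control wells and 100% = median of positive control wells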
# UBC13 inh = UBC13 polyubiquitin chain formation inhibitors, primary screen, biochemical, TR-FRET, uHTS; AID 485273, 2010; inhibition, % at 20 µM; 330,000 tested, 0.47% active; in the data active means inhibition above about 45%, passing the limit was not always enough
# Neddylation inh = inhibitors of cullin neddylation, primary screen, biochemical, TR-FRET, uHTS, NAE and Ubc12. AID 651699, 2012. inhibition, % at 25 µM. 360,000 tested, 0.58% active. NEDD8-conjugating enzyme Ubc12 (Homo sapiens) + NEDD8-activating enzyme E1 regulatory …; in the data active means inhibition above about 36%
# Target sequence (P61081 whole entry, looked up): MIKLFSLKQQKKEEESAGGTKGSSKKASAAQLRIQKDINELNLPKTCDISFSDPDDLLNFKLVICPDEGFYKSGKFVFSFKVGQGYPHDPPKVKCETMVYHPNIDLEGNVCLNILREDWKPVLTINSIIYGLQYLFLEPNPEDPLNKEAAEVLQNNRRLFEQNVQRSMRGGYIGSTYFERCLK
# Target sequence (Q13564 whole entry, looked up): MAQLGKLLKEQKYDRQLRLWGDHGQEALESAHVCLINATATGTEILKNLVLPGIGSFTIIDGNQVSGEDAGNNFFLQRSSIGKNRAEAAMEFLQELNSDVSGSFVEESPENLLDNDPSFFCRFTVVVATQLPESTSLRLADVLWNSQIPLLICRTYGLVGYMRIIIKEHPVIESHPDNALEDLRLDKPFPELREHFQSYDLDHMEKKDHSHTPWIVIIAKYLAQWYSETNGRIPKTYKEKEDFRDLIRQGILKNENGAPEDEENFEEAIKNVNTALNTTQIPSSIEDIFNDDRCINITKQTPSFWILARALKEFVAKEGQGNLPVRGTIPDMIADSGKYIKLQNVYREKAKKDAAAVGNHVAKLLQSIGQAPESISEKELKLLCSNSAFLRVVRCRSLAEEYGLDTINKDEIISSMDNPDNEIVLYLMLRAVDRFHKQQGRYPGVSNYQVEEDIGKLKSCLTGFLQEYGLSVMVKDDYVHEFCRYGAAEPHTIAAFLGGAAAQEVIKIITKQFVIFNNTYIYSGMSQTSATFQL
# The depositor's hits bear a star; / = no result given. In the library only some 1.9% were active in any assay of this set; here they are far more common.
SMILES,SR-BI DiI-HDL act,SR-BI HDL uptake,UBC13 inh,Neddylation inh
Nc1cccc2cc(S(=O)(=O)O)ccc12,24.4,-24.4,/,46.3*
COc1ccc(Cl)cc1Nc1nc(-c2sc(NC(=O)C(C)(C)C)nc2C)cs1,-47.1,47.1,-28.4,-24.5
CCOc1ccccc1C(=O)Nc1cc(OC)ccc1OC,-78.8,78.8*,4.9,21.3
COc1ccc(N2C(=O)c3ccccc3NC2(C)C)cc1,-5.8,5.8,2.2,/
CCCOc1cccc(-c2cc(C(=O)N/N=C/c3ccccn3)c3ccccc3n2)c1,-52.4,52.5,-34.4,10.3
COC1=C/C(=C/c2c(O)c(C#N)c3ccccn23)C=CC1=O,/,/,-103.5,39.0*
O=C1c2ccccc2C(=Nc2ccccc2)C1c1cccc(Br)c1 (stereo not given),-81.3,81.3*,-52.9,-9.4
CC(C)COc1ccc(-c2nnc(-c3ccco3)o2)cc1,11.6,-11.6,-4.6,/
Cc1c(CCC(=O)NCCCn2ccnc2)c(=O)oc2cc3occ(C(C)(C)C)c3cc12,-24.3,24.3,30.4,41.3*
CNc1cccnc1C=NNC(N)=S,-2.9,2.9,/,46.6*
O=C(NN(Cc1ccccc1)Cc1ccccc1)c1ccccc1,-14.1,14.1,/,-2.8
COc1ccc(NC(=O)C(=O)c2cn(CC(=O)N3CCCC3)c3ccccc23)cc1OC,-79.8,79.8*,-13.4,-29.8
CCc1ccc(NC(=O)CC2C(=O)N(c3cccc(OC)c3)C(=O)N2CCOC)cc1 (stereo not given),310.1*,-310.1,-1.3,-15.3
COc1cc(/C=N/NC(=O)c2sc3nc(C)cc(C)c3c2N)ccc1O,-42.5,42.5,13.0,41.7*
COc1ccc(C(=O)NNC(=S)NC(=O)c2ccc(F)cc2)cc1Br,/,/,-20.3,-9.3
CC1=CC2=C(C=O)C(=O)C(C)(O)C(O)C2=CO1 (stereo not given),/,/,/,-2.4
CC(=O)Nc1ccc(/C=C/c2nc3ccccc3o2)cc1,-46.5,46.5,1.2,46.7*
Nc1c2c(nc3ccn(-c4ccccc4)c(=O)c13)CCCCC2,-12.1,12.1,-0.9,16.5
COCCCN1C(=O)N(c2ccc(F)cc2)C(=O)C1CC(=O)Nc1ccc(OC)cc1 (stereo not given),-75.7,75.7*,8.8,2.6
COC(=O)c1[nH]c2cc(OC)c(OC)cc2c1/C=N/Nc1ccccc1,-121.4,121.5*,11.4,36.4
CCOC(=O)CC1C(=O)NCCN1C(=S)NC(=O)c1ccc(C)c(Br)c1 (stereo not given),/,/,/,1.4
COc1ccc(/C=C2\CCCC3C2=NN(C(=O)CSc2n[nH]c(N)n2)C3c2ccc(OC)cc2)cc1 (stereo not given),-3.0,3.0,-2.8,45.6*
O=C(NC(=S)Nc1nc2c(s1)CCCC2)c1ccc(C(=O)c2ccccc2)cc1,-76.4,76.4*,-6.0,2.6
Cc1cccc(C)c1NC(=O)CN(C)CC(=O)N1CC(=O)Nc2ccccc21,2.6,-2.6,5.1,-6.8
O=C(CS(=O)(=O)c1cn(CC(=O)N2CCOCC2)c2ccccc12)Nc1ccccc1F,-2.5,2.5,-1.2,-6.3
SMILES,SR-BI DiI-HDL act,SR-BI HDL uptake,UBC13 inh,Neddylation inh
CC(C)(C)c1cc(C(=O)N/N=C/c2cc3c(cc2Br)OCO3)n[nH]1,-76.7,76.7*,-12.9,-3.6
CCCCCCCCCC[n+]1cccc2c3ccccc3ccc21,-18.6,18.6,/,55.6*
CC(C)N(Cc1ccccc1)C(=O)CN1C(=O)COc2ccc(S(=O)(=O)N3CCCCCC3)cc21,-15.3,15.3,3.5,2.8
COc1cc(CNc2nc3ccccc3n2Cc2ccccc2)ccc1O,/,/,/,0.2
Nc1ccc2c(S(=O)(=O)O)cccc2c1S(=O)(=O)O,-2.8,2.8,/,55.5*
Cc1ccc(-n2nc(C)cc2Nc2ncc(Cl)cc2Cl)cc1,-81.5,81.5*,-2.6,-1.9
Cn1nc(C(F)(F)F)c2cc(C(=O)Nc3ccc(F)cc3)sc21,-75.7,75.7*,3.8,-21.0
O=C(N/N=C/c1cc(Cl)ccc1O)c1ccccc1Br,-78.5,78.5*,-3.2,24.7
COc1cc(/C=C/C(=O)c2ccc3c(c2)OCCO3)cc(OC)c1OC,-71.6,71.6*,-4.7,3.0
COC(=O)c1sc2nc(C)cc(C)c2c1N,-15.3,15.4,0.9,/
COc1ccc(C2=CC(=O)C[C@H](c3ccc(Cl)cc3)C2)cn1,-29.6,29.6,4.2,-40.6
CCCCN(C(=O)c1cccc(S(=O)(=O)N2CCCC2)c1)c1c(N)n(CCC)c(=O)[nH]c1=O,70.1*,-70.1,-1.2,-13.7
[O-][n+]1c2ccccc2cc2ccccc21,-6.2,6.2,-0.5,45.0*
CCc1ccc(/C=N/NC(=O)c2nnn(-c3nonc3N)c2CN2CCOCC2)cc1,-21.3,21.3,0.7,-5.5
C[C@@H]1CN([C@H](C)CO)C(=O)c2cc(C#C[C@@H](C)O)cnc2O[C@H]1CN(C)C(=O)c1ccc(F)cc1,/,/,/,1.6
C/C(=N\NC(=O)c1ccc(CN2CCOCC2)cc1)c1ccc([N+](=O)[O-])cc1,-71.0,71.0*,-1.9,-35.9
CC(C)NC(=O)C1(C)CSCC(=O)N1C1CCN(Cc2ccccc2)CC1 (stereo not given),/,/,/,-2.0
Cc1ccc(-c2cc(C(=O)Nc3cc(C)on3)c3ccccc3n2)c(C)c1,-77.6,78.2*,-1.4,-0.8
Cc1ccc(C2CC(c3cccs3)=NN2C(=O)CSC2=NCCS2)cc1 (stereo not given),2.6,-2.6,9.5,/
Cc1cc(C)c(-c2c(O)c3cccc4c3n(c2=O)CCC4)c(C)c1,35.5,-35.5,1.4,10.2
O=C(Nc1ccc2nc(C(F)(F)F)[nH]c2c1)[C@@H]1O[C@H](CO)[C@@H](O)[C@H]1O,/,/,/,1.9
Cc1ccc(C(=O)N/C(=C\c2ccc(-c3cccc([N+](=O)[O-])c3)o2)C(=O)NCCCN2CCOCC2)cc1,-78.4,78.4*,30.3,-23.1
CCC1CCCCN1CCCNC(=O)C1CCCN(c2ncnc3c2nc2n3CCCCC2)C1 (stereo not given),20.5,-20.5,34.6,13.0
CN1CCN(c2ccccc2NC(=O)c2ccc(-c3cccc([N+](=O)[O-])c3)o2)CC1,-42.7,42.7,/,-11.1
CCCNC(=O)c1cc2nc(-c3ccccc3)cc(C(F)(F)F)n2n1,-36.2,36.2,-4.1,44.8*
SMILES,SR-BI DiI-HDL act,SR-BI HDL uptake,UBC13 inh,Neddylation inh
Cc1ccc(NC(=O)C2(C)CCCN2C)cc1C (stereo not given),/,/,/,-0.3
CCN(Cc1cccs1)C(=O)CN1C(=O)NC(c2ccccc2)(c2ccccc2)C1=O,28.2,-28.2,0.2,-10.1
CC(=O)c1ccc(N2CCN(CC(=O)Nc3ccccc3C(=O)NC3CC3)CC2)c(F)c1,-23.7,23.6,19.1,2.4
O=C(COC(=O)c1ccc(Br)o1)NCc1ccccc1Cl,-9.2,9.2,-2.4,3.9
CC(C)COC(=O)N(C)C[C@@H]1OCc2cnnn2CCCC(=O)N([C@H](C)CO)C[C@@H]1C,/,/,/,4.5
COc1ccc(N(C(=O)c2ccncc2)S(=O)(=O)c2ccc3c4c(cccc24)C(=O)N3C)cc1,-3.5,3.5,7.8,-7.1
CC(=O)N1CCc2c(sc(NC(=O)c3ccc([N+](=O)[O-])o3)c2C#N)C1,-4.6,4.6,/,-23.9
Cc1c(Cl)cccc1NC(=O)CCNC(=O)N1CC(=O)Nc2ccccc21,15.6,-15.6,-3.9,8.8

# Assay outcomes from PubChem.
